Test results from ChEMBL document CHEMBL5329210, “Novel piperazine-1,2,3-triazole leads for the potential treatment of pancreatic cancer” (RSC Med Chem, 2023).

Columns and labels:
[1] = Inhibition of cell growth of human pancreatic cancer cells measured after 72 hrs by CCK8 assay; assay type: functional
Summary of the method: (§1)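 CCK-8 viability in human pancreatic cancer lines. Compounds were added over 100–0.05 μM 24 h after seeding, alongside a 0.5% DMSO vehicle. After 72 h, CCK-8 was incubated for 1 h at 37 °C. A450 minus A650 was expressed as % of vehicle. IC50 was taken from the dose-response curve. Seeding was 3×10^3/well for MiaPaCa2 and 7×10^3/well for BxPC3 and CFPAC-1. n = 3.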

[2] = test system: MIA PaCa-2; assay: Inhibition of cell growth of human MIA PaCa-2 cells measured after 72 hrs by CCK8 assay; assay type: functional; summary of the method: as §1
[3] = test system: ASPC1; assay: Inhibition of cell growth of human ASPC1 cells measured after 72 hrs by CCK8 assay; assay type: functional
[4] = test system: Capan-2; assay: Inhibition of cell growth of human Capan-2 cells measured after 72 hrs by CCK8 assay; assay type: functional
[5] = test system: PANC-1; assay: Inhibition of cell growth of human PANC-1 cells measured after 72 hrs by CCK8 assay; assay type: functional
[6] = test system: HPAC; assay: Inhibition of cell growth of human HPAC cells measured after 72 hrs by CCK8 assay; assay type: functional
[7] = test system: BXPC-3; assay: Inhibition of cell growth of human BXPC-3 cells measured after 72 hrs by CCK8 assay; assay type: functional; summary of the method: as §1
[8] = test system: U-87 MG; assay: Inhibition of cell growth of human U87 cells measured after 72 hrs by MTT assay; assay type: functional, U-87MG ATCC
Summary of the method: (§2)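 MTT read-out. Cancer lines were grown in DMEM with 10% FBS, glutamine and antibiotics. MCF10A was grown in DMEM:F12 with 5% horse serum, EGF, hydrocortisone, cholera toxin and insulin. Cells were plated in duplicate at 2500–4000/well, and drug was added 24 h later. After 72 h, absorbance was read at 540 nm. Single-point lines used 25 μM. GI50 is 50% growth inhibition versus untreated control. n = 3.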

[9] = Inhibition of cell growth of human SJG2 cells measured after 72 hrs by MTT assay; assay type: functional; details: SJ-G2; summary of the method: as §2
[10] = test system: BXPC-3; assay: Inhibition of cell growth of human BXPC-3 cells at 25 uM measured after 72 hrs by CCK8 assay relative to control; assay type: functional
Summary of the method: (§3)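 Single 25 μM exposure, read by CCK-8, n = 3, relative to control. Seeding was 3×10^3/well for MiaPaCa2, 7×10^3/well for BxPC3 (in RPMI-1640/10% FBS) and 1×10^4/well for HPDE (in KSFM with rEGF/BPE). After 24 h attachment, cells were exposed for 72 h. CCK-8 was then incubated for 1 h, and A450 minus A650 was compared with 0.5% DMSO.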

[11] = test system: BE(2)-C; assay: Inhibition of cell growth of human BE2C cells measured after 72 hrs by MTT assay; assay type: functional; summary of the method: as §2
[12] = test system: MCF7; assay: Inhibition of cell growth of human MCF7 cells measured after 72 hrs by MTT assay; assay type: functional; summary of the method: as §2
[13] = test system: A2780; assay: Inhibition of cell growth of human A2780 cells measured after 72 hrs by MTT assay; assay type: functional; summary of the method: as §2
[14] = test system: MIA PaCa-2; assay: Inhibition of cell growth of human MIA PaCa-2 cells at 25 uM measured after 72 hrs by CCK8 assay relative to control; assay type: functional; summary of the method: as §3
[15] = Inhibition of cell growth of human MCF-10A cells measured after 72 hrs by MTT assay; assay type: toxicity, cell-based; summary of the method: as §2
[16] = test system: A-431; assay: Inhibition of cell growth of human A-431 cells measured after 72 hrs by MTT assay; assay type: functional; summary of the method: as §2
[17] = test system: MIA PaCa-2; assay: Inhibition of cell growth of human MIA PaCa-2 cells measured after 72 hrs by MTT assay; assay type: functional; summary of the method: as §2
[18] = test system: HT-29; assay: Inhibition of cell growth of human HT-29 cells measured after 72 hrs by MTT assay; assay type: functional; summary of the method: as §2
[19] = Inhibition of cell growth of human HPDE cells at 25 uM measured after 72 hrs by CCK8 assay relative to control; assay type: toxicity, cell-based; summary of the method: as §3
[20] = test system: NCI-H460; assay: Inhibition of cell growth of human NCI-H460 cells measured after 72 hrs by MTT assay; assay type: functional; summary of the method: as §2
[21] = test system: DU-145; assay: Inhibition of cell growth of human DU-145 cells measured after 72 hrs by MTT assay; assay type: functional; summary of the method: as §2
[22] = test system: HPAC; assay: Inhibition of cell growth of human HPAC cells at 25 uM measured after 72 hrs by MTT assay relative to control; assay type: functional; summary of the method: as §2
[23] = test system: A2780; assay: Inhibition of cell growth of human A2780 cells at 25 uM measured after 72 hrs by MTT assay relative to control; assay type: functional; summary of the method: as §2
[24] = test system: BXPC-3; assay: Inhibition of cell growth of human BXPC-3 cells at 25 uM measured after 72 hrs by MTT assay relative to control; assay type: functional; summary of the method: as §2
[25] = test system: Capan-2; assay: Inhibition of cell growth of human Capan-2 cells at 25 uM measured after 72 hrs by MTT assay relative to control; assay type: functional; summary of the method: as §2
[26] = test system: MIA PaCa-2; assay: Inhibition of cell growth of human MIA PaCa-2 cells at 25 uM measured after 72 hrs by MTT assay relative to control; assay type: functional; summary of the method: as §2
[27] = test system: PANC-1; assay: Inhibition of cell growth of human PANC-1 cells at 25 uM measured after 72 hrs by MTT assay relative to control; assay type: functional; summary of the method: as §2
[28] = test system: MCF7; assay: Inhibition of cell growth of human MCF7 cells at 25 uM measured after 72 hrs by MTT assay relative to control; assay type: functional; summary of the method: as §2
[29] = test system: BE(2)-C; assay: Inhibition of cell growth of human BE2C cells at 25 uM measured after 72 hrs by MTT assay relative to control; assay type: functional; summary of the method: as §2
[30] = Inhibition of cell growth of human MCF-10A cells at 25 uM measured after 72 hrs by MTT assay relative to control; assay type: toxicity, cell-based; summary of the method: as §2
[31] = test system: HT-29; assay: Inhibition of cell growth of human HT-29 cells at 25 uM measured after 72 hrs by MTT assay relative to control; assay type: functional; summary of the method: as §2
[32] = test system: ASPC1; assay: Inhibition of cell growth of human ASPC1 cells at 25 uM measured after 72 hrs by MTT assay relative to control; assay type: functional; summary of the method: as §2

## O=S(=O)(NCCCNCc1ccc(Cl)cc1)c1cc(C(F)(F)F)cc(C(F)(F)F)c1
[1]
  GI50: 1.6 µM

## COc1cccc(-c2cn(CCCN3CCN(S(=O)(=O)c4ccc(NC(C)=O)cc4)CC3)nn2)c1
[2]
  GI50: ~50 µM

## CCc1ccc(-c2cn(CCCN3CCN(S(=O)(=O)c4ccc(C(F)(F)F)cc4)CC3)nn2)cc1
[3]
  GI50: 8 µM
[4]
  GI50: 6.1 µM
[5]
  GI50: 6.1 µM
[6]
  GI50: 5.8 µM
[7]
  GI50: 3.7 µM

## O=S(=O)(c1ccc(C(F)(F)F)cc1)N1CCN(CCCn2cc(-c3ccc(Br)cc3)nn2)CC1
[3]
  GI50: 8.3 µM
[4]
  GI50: 7.7 µM
[5]
  GI50: 6.8 µM
[6]
  GI50: 9.6 µM
[7]
  GI50: 8 µM

## COc1ccc(S(=O)(=O)N2CCN(CCCn3cc(-c4cccc(OC)c4)nn3)CC2)cc1
[8]
  GI50: > 50 µM
[9]
  GI50: 32 µM
[10]
  inhibition at 25 µM: < 10%
[11]
  GI50: > 50 µM
[12]
  GI50: 38 µM
[13]
  GI50: 27 µM
[14]
  inhibition at 25 µM: 20.3%
[15]
  GI50 at 72 h: > 50 µM
[16]
  GI50: > 50 µM
[17]
  GI50: > 50 µM
[18]
  GI50: 30 µM
[19]
  inhibition at 72 h, 25 µM: 33.9%
[20]
  GI50: > 50 µM
[21]
  GI50: > 50 µM

## O=S(=O)(c1ccc(C(F)(F)F)cc1)N1CCN(CCCn2cc(-c3ccc(C(F)(F)F)cc3)nn2)CC1
[3]
  GI50: 18 µM
[4]
  GI50: 16 µM
[5]
  GI50: 16 µM
[6]
  GI50: 15 µM
[7]
  GI50: 14 µM

## COc1cccc(-c2cn(CCCN3CCN(S(=O)(=O)c4ccc([N+](=O)[O-])cc4)CC3)nn2)c1
[8]
  GI50: > 50 µM
[9]
  GI50: > 50 µM
[10]
  inhibition at 25 µM: 21.1%
[11]
  GI50: > 50 µM
[12]
  GI50: > 50 µM
[13]
  GI50: 27 µM
[14]
  inhibition at 25 µM: < 10%
[15]
  GI50 at 72 h: > 50 µM
[16]
  GI50: > 50 µM
[17]
  GI50: > 50 µM
[18]
  GI50: 41 µM
[19]
  inhibition at 72 h, 25 µM: 46.5%
[20]
  GI50: > 50 µM
[21]
  GI50: > 50 µM

## O=S(=O)(c1cccc(C(F)(F)F)c1)N1CCN(CCCn2cc(-c3ccc(C(F)(F)F)cc3)nn2)CC1
[22]
  inhibition at 25 µM: 74%
[23]
  inhibition at 25 µM: 65%
[24]
  inhibition at 25 µM: 55%
[25]
  inhibition at 25 µM: 67%
[26]
  inhibition at 25 µM: 58%
[27]
  inhibition at 25 µM: 60%
[28]
  inhibition at 25 µM: 86%
[29]
  inhibition at 25 µM: 61%
[30]
  inhibition at 72 h, 25 µM: 59%
[31]
  inhibition at 25 µM: 50%
[32]
  inhibition at 25 µM: 50%
